pIC50: −log10 of the molar value.
Experiments:
Rattus norvegicus [1] = assay: Chronic effect on preestablished dyslipidemia in rats for nonHDL-C at 30 mg/kg of compound was determined; assay type: functional
Method in brief: (§1)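 Plasma total cholesterol measured; HDL-C separated by dextran sulfate precipitation of whole plasma, nonHDL-C derived. n = 5/group, mean ± SEM, % change versus PCC-fed controls; chow-fed controls included.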

Rattus norvegicus [2] = assay: Chronic effect on preestablished dyslipidemia in rats for nonHDL-C at 10 mg/kg of compound was determined; assay type: functional; method in brief: as §1
Rattus norvegicus [3] = assay: Chronic effect on preestablished dyslipidemia in rats for nonHDL-C at 3 mg/kg of compound was determined; assay type: functional; method in brief: as §1
Rattus norvegicus [4] = assay: Chronic effect on preestablished dyslipidemia in rats for HDL-C at 3 mg/kg of compound was determined; assay type: functional; method in brief: as §1
Rattus norvegicus [5] = assay: Chronic effect on preestablished dyslipidemia in rats for total cholesterol at 1 mg/kg of compound was determined; assay type: functional; method in brief: as §1
Rattus norvegicus [6] = assay: Chronic effect on preestablished dyslipidemia in rats for nonHDL-C at 1 mg/kg of compound was determined; assay type: functional; method in brief: as §1
Rattus norvegicus [7] = assay: Chronic effect on preestablished dyslipidemia in rats for total cholesterol at 3 mg/kg of compound was determined; assay type: functional; method in brief: as §1
Rattus norvegicus [8] = assay: Chronic effect on preestablished dyslipidemia in rats for HDL-C at 10 mg/kg of compound was determined; assay type: functional; method in brief: as §1
Rattus norvegicus [9] = assay: […] activity in rats at a dose of 30 mg/kg of compound was determined; assay type: functional
Method in brief: (§2)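 Acute model in rats: one dose given, then ad libitum overnight feeding of chow supplemented with peanut oil (5.5%), cholesterol (1.5%) and cholic acid (0.5%). Plasma cholesterol measured; n = 5/group; mean ± SEM; percent change relative to PCC-fed controls. ED50 is the dose that lowers plasma cholesterol by 50%.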

Rattus norvegicus [10] = assay: […] activity in rats at a dose of 100 mg/kg of compound was determined; assay type: functional; method in brief: as §2
Rattus norvegicus [11] = assay: Chronic effect on preestablished dyslipidemia in rats for HDL-C at 30 mg/kg of compound was determined; assay type: functional; method in brief: as §1
Rattus norvegicus [12] = assay: […] activity in rats at a dose of 1 mg/kg of compound was determined; assay type: functional; method in brief: as §2
Rattus norvegicus [13] = assay: Chronic effect on preestablished dyslipidemia in rats for HDL-C at 100 mg/kg of compound was determined; assay type: functional; method in brief: as §1
[14] = target: T1, Sterol O-acyltransferase 1 (Rattus norvegicus, UniProt O70536); assay: Compound was evaluated for the Acyl coenzyme A:cholesterol acyltransferase inhibition using microsomes isolated from the livers of cholesterol fed rats.; set-up: species or system Liver
T1 sequence (O70536 whole entry): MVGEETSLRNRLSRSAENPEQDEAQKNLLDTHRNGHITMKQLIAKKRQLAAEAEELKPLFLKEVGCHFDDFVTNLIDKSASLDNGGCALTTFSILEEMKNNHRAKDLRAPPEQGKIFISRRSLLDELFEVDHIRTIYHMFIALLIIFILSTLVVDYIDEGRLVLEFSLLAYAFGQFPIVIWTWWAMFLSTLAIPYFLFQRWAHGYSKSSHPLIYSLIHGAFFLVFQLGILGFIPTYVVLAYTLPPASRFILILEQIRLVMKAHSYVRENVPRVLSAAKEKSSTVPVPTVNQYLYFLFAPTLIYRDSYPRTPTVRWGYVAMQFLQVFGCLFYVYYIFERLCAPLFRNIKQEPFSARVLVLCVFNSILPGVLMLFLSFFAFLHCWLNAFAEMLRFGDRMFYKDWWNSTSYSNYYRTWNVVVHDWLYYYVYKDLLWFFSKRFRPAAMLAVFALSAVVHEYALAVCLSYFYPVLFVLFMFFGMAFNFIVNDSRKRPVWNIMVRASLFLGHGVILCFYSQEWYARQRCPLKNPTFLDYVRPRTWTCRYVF
Method in brief: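 Liver microsomes from cholesterol-fed rats served as the ACAT source. IC50 was determined in four separate assays, each using four drug concentrations, and averaged.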

Rattus norvegicus [15] = assay: Chronic effect on preestablished dyslipidemia in rats for total cholesterol at 30 mg/kg of compound was determined; assay type: functional; method in brief: as §1
Rattus norvegicus [16] = assay: Chronic effect on preestablished dyslipidemia in rats for HDL-C at 1 mg/kg of compound was determined; assay type: functional; method in brief: as §1
Rattus norvegicus [17] = assay: Chronic effect on preestablished dyslipidemia in rats for total cholesterol at 100 mg/kg of compound was determined; assay type: functional; method in brief: as §1
Rattus norvegicus [18] = assay: […] activity in rats at a dose of 3 mg/kg of compound was determined; assay type: functional; method in brief: as §2
Rattus norvegicus [19] = assay: Chronic effect on preestablished dyslipidemia in rats for total cholesterol at 10 mg/kg of compound was determined; assay type: functional; method in brief: as §1
Rattus norvegicus [20] = assay: […] activity in rats at a dose of 10 mg/kg of compound was determined; assay type: functional; method in brief: as §2
Rattus norvegicus [21] = species on record: Rattus norvegicus; assay: Dose required to lower the plasma cholesterol by 50% in rats was determined; assay type: functional; method in brief: as §2
Rattus norvegicus [22] = assay: Chronic effect on preestablished dyslipidemia in rats for nonHDL-C at 100 mg/kg of compound was determined; assay type: functional; method in brief: as §1
Rattus norvegicus [23] = assay: Anti hypercholesterolemic activity in rats at a dose of 0.3 mg/kg of compound was determined; assay type: functional; method in brief: as §2
Rattus norvegicus [24] = assay: […] activity in rats at a dose of 30 mg/kg was determined; assay type: functional; method in brief: as §2
[25] = Partition coefficient was measured by the shake flask method at pH 7.4.; assay type: physicochemical; settings: octanol/water
Method in brief: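 Log P determined by shake-flask partitioning at pH 7.4.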

Rattus norvegicus [26] = assay: Chronic effect on preestablished dyslipidemia in rats for nonHDL-C at 0.3 mg/kg of compound was determined; assay type: functional; method in brief: as §1
Caco-2 = assay: Activity of compound in an intestine model using Caco-2 cells; assay type: functional, cell-based; settings: Homo sapiens, Caco-2, Intestine
Method in brief: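 CaCo-2 intestinal cells incubated with radiolabeled oleic acid in the presence of test agent; ACAT activity in intact cells read as oleate incorporation into cholesteryl esters, with triglyceride and phospholipid incorporation also followed up to 100 µM. IC50 averaged over three separate experiments.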

[27] = target: T1, Sterol O-acyltransferase 1; assay: Compound was evaluated for the Acyl coenzyme A:cholesterol acyltransferase inhibition using microsomes isolated from the livers of cholesterol fed rats; set-up: species or system Liver
Method in brief: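 Liver microsomes prepared from cholesterol-fed rats used as ACAT source. IC50 determined from four drug concentrations per assay, in four separate assays, and reported as the mean.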

Rattus norvegicus [28] = assay: Chronic effect on preestablished dyslipidemia in rats for HDL-C at 10 […] of compound was determined; assay type: functional; method in brief: as §1
Rattus norvegicus [29] = assay: […] activity in rats at a dose of 10 mg/kg was determined; assay type: functional; method in brief: as §2
Rattus norvegicus [30] = assay: Chronic effect on preestablished dyslipidemia in rats for HDL-C at 0.3 mg/kg of compound was determined; assay type: functional; method in brief: as §1
Rattus norvegicus [31] = assay: Chronic effect on preestablished dyslipidemia in rats for total cholesterol at 0.3 mg/kg of compound was determined; assay type: functional; method in brief: as §1

In the case of `CCCCCCCN(CCCCCSc1nc(-c2ccccc2)c(-c2ccccc2)[nH]1)C(=O)Nc1ccc(F)cc1F` [LECIMIBIDE], the Effect (Rattus norvegicus [1]) was 98 mg/dL, the Effect (Rattus norvegicus [2]) was 135 mg/dL and the Effect (Rattus norvegicus [3]) was 203 mg/dL. For the same compound, the Effect (Rattus norvegicus [4]) was 14 mg/dL, the Effect (Rattus norvegicus [5]) was 244 mg/dL and the Effect (Rattus norvegicus [6]) was 234 mg/dL. The Effect (Rattus norvegicus [7]) was 217 mg/dL, the Effect (Rattus norvegicus [8]) was 18 mg/dL and the Activity (Rattus norvegicus [9]) was 74. The Activity (Rattus norvegicus [10]) was 79, the Effect (Rattus norvegicus [11]) was 21 mg/dL and the Activity (Rattus norvegicus [12]) was 158. The Effect (Rattus norvegicus [13]) was 32 mg/dL, the pIC50 [14] was 7.74 and the Effect (Rattus norvegicus [15]) was 120 mg/dL. It also gave an Effect (Rattus norvegicus [16]) of 10 mg/dL, an Effect (Rattus norvegicus [17]) of 119 mg/dL and an Activity (Rattus norvegicus [18]) of 122. The Effect (Rattus norvegicus [19]) was 154 mg/dL, the Activity (Rattus norvegicus [20]) was 77 and the ED50 (Rattus norvegicus [21]) was 15.2 mg/kg. The Effect (Rattus norvegicus [22]) was 87 mg/dL.

Work on `CC(C)c1cccc(C(C)C)c1OC(=O)[N-]S(=O)(=O)Oc1c(C(C)C)cccc1C(C)C.[Na+]` yielded an Effect (Rattus norvegicus [1]) of 47 mg/dL, an Activity (Rattus norvegicus [23]) of 142 and an Activity (Rattus norvegicus [24]) of 50. The Effect (Rattus norvegicus [2]) was 59 mg/dL, the Effect (Rattus norvegicus [3]) was 53 mg/dL and the Effect (Rattus norvegicus [4]) was 39 mg/dL. The logD [25] was 2.98, the Effect (Rattus norvegicus [5]) was 127 mg/dL and the Effect (Rattus norvegicus [6]) was 102 mg/dL. The Effect (Rattus norvegicus [7]) was 92 mg/dL, the Effect (Rattus norvegicus [26]) was 192 mg/dL and the Effect (Rattus norvegicus [11]) was 44 mg/dL. For the same compound, the pIC50 (Caco-2) was 6.03, the Activity (Rattus norvegicus [12]) was 98 and the pIC50 [27] was 5.28. The Effect (Rattus norvegicus [28]) was 52 mg/dL, the Activity (Rattus norvegicus [29]) was 56 and the Effect (Rattus norvegicus [15]) was 91 mg/dL. It also gave an Effect (Rattus norvegicus [30]) of 11 mg/dL, an Effect (Rattus norvegicus [16]) of 25 mg/dL and an Effect (Rattus norvegicus [31]) of 204 mg/dL. For the same compound, the Activity (Rattus norvegicus [18]) was 78, the Effect (Rattus norvegicus [19]) was 111 mg/dL and the ED50 (Rattus norvegicus [21]) was 1.8 mg/kg.

— ChEMBL document CHEMBL1127335, “Inhibitors of acyl-CoA: cholesterol O-acyl transferase (ACAT) as hypocholesterolemic agents. 6. The first water-soluble ACAT inhibitor with lipid-regulating activity” (J Med Chem, 1994)
